The values that follow come from ChEMBL document CHEMBL4052814, “GNE-781, A Highly Advanced Potent and Selective Bromodomain Inhibitor of Cyclic Adenosine Monophosphate Response Element Binding Protein, Binding Protein (CBP)” (J Med Chem, 2017).

One series has as its target Cytochrome P450 2C9 (Homo sapiens, UniProt P11712). Description: Inhibition of CYP2C9 (unknown origin). The format is ADME.
A further series concerns the target Cytochrome P450 1A2 (Homo sapiens, UniProt P05177). Description: Inhibition of CYP1A2 (unknown origin). The format is ADME.
The subject of series [1] is Mus musculus. Description: In vivo inhibition of CBP in human MOLM16 cells xenografted in C.B-17 SCID beige mouse assessed as suppression of MYC transcript levels at 10 mg/kg administered via oral gavage […] measured 2 hrs post last dose by real time-PCR method relative to control. The format is functional. The gist of the method:
(§1)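 MOLM-16 subcutaneous xenografts in SCID beige mice received single oral doses of 3–30 mg/kg (n=3/group). Tumors were taken at time points from 2 to 24 h. MYC transcript was measured in tumor RNA by one-step TaqMan qRT-PCR with ACTB as housekeeping gene. Results are given relative to vehicle-treated animals by the comparative Ct method.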
Background: Xenograft models place foreign cells or tissue in a host animal.

A short description of series [2]: Drug uptake in tumor of C.B-17 SCID beige mouse xenografted with human MOLM16 cells at 3 to 30 mg/kg administered via oral gavage […] measured 2 to 24 hrs post last dose by LC-MS/MS method. The format is ADME, organism-based, Neoplasm. The conditions noted are these: in vivo. The gist of the method:
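In MOLM-16 xenograft mice given single oral doses of 3–30 mg/kg, plasma and tumor were sampled from 2 to 24 h. Tumor was homogenized in 4 volumes of water. Both matrices were extracted with acetonitrile with labetalol as internal standard and measured by LC-MS/MS. Levels were corrected for plasma protein and tissue binding to give unbound concentrations.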

A short description of series [3]: Antitumor activity against human MOLM16 cells xenografted in C.B-17 SCID beige mouse assessed as tumor growth inhibition at 10 mg/kg administered via oral gavage as bid for 21 days relative to control. The format is functional. The conditions noted are these: read-out: TGI. The essentials: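 Female C.B-17 SCID.bg mice received 5 million MOLM-16 cells s.c. in HBSS/Matrigel in the right flank. Dosing began at 130–300 mm3: oral gavage BID for 21 days in 0.5% methylcellulose, 0.2% Tween 80, n=10/group. Caliper volumes taken; %TGI computed from the area under the mixed-model spline-fitted curve per day versus vehicle.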

The subject of series [4] is Mus musculus. The series is described as follows: In vivo inhibition of CBP in human MOLM16 cells xenografted in C.B-17 SCID beige mouse assessed as suppression of MYC transcript levels at 30 mg/kg administered via oral gavage […] measured 2 hrs post last dose by real time-PCR method relative to control. It is filed as functional. The gist of the method:
as §1

A short description of series [5]: Cytotoxicity against induced-Treg cells differentiated from human PBMC derived naive CD4-positive T cells assessed as effect on cell viability at 0.001 to 2 uM measured after 4 days by […] dye-based flow cytometry. The conditions noted are these: 96 h. The gist of the method: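 Naïve CD4+ T cells from healthy-donor PBMC were differentiated to iTregs with anti-CD3, anti-CD28, rIL-2 (10 ng/ml) and rTGFβ in RPMI-1640 with 10% FCS. Compound was tested from 2 µM in 2-fold dilutions, with DMSO as control. Cells were harvested on day 4 and viability was scored by flow cytometry with a fixable viability dye.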
(A flow cytometer gives signals particle by particle.)

The test system of series [6] is Mus musculus. Description: In vivo inhibition of CBP in human MOLM16 cells xenografted in C.B-17 SCID beige mouse assessed as MYC transcript levels at 3 mg/kg administered via oral gavage as bid for 21 days measured 16 hrs post last dose by real time-PCR method. The format is functional. More on the design: scale not given: the % may be the effect or the level left.

Series [7] concerns Mus musculus. Description: Toxicity in C.B-17 SCID beige mouse xenografted with human MOLM-16 cells assessed as decrease in body weight at 3 to 30 mg/kg administered via oral gavage as bid for 21 days measured during compound dosing. The conditions noted are these: in vivo.
In the next series the target is Cytochrome P450 3A4 (Homo sapiens, UniProt P08684). The series is described as follows: Inhibition of CYP3A4 (unknown origin). The format is ADME.
Cytochrome P450 3A4, sequence (P08684 whole entry): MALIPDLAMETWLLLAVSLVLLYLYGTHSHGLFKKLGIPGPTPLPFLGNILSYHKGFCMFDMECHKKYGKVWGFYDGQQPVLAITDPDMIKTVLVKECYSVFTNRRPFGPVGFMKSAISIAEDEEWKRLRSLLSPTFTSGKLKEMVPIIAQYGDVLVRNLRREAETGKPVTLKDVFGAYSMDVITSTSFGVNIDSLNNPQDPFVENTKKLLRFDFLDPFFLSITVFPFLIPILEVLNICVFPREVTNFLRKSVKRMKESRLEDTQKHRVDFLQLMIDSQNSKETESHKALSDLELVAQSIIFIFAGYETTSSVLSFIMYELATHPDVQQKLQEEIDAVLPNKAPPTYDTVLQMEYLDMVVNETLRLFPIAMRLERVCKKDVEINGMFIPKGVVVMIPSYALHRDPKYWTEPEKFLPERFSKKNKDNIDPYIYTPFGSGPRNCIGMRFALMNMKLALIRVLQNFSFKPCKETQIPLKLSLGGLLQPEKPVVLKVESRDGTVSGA
For another series, the system named is Plasma. Description: Drug uptake in plasma of C.B-17 SCID beige mouse xenografted with human MOLM16 cells at 3 to 30 mg/kg administered via oral gavage as bid for 21 days measured 2 to 24 hrs post last dose by LC-MS/MS method. It is filed as ADME, organism-based. The note with it: in vivo.
In series [8] the target is Bromodomain-containing protein 4 (Homo sapiens, UniProt O60885). The series is described as follows: Displacement of biotinylated histone H3K14 peptide ligand from human recombinant His-tagged BRD4 bromodomain-2 measured after 10 mins by TR-FRET assay. (Time-resolved FRET reads energy transfer from a long-lived donor to a nearby acceptor.)
The target in series [9] is T1, CREB-binding protein (Homo sapiens, UniProt Q92793). Description: Displacement of biotinylated histone H3K14 peptide ligand from human recombinant His-tagged CBP measured after 10 mins by TR-FRET assay.
T1 sequence (Q92793 whole entry): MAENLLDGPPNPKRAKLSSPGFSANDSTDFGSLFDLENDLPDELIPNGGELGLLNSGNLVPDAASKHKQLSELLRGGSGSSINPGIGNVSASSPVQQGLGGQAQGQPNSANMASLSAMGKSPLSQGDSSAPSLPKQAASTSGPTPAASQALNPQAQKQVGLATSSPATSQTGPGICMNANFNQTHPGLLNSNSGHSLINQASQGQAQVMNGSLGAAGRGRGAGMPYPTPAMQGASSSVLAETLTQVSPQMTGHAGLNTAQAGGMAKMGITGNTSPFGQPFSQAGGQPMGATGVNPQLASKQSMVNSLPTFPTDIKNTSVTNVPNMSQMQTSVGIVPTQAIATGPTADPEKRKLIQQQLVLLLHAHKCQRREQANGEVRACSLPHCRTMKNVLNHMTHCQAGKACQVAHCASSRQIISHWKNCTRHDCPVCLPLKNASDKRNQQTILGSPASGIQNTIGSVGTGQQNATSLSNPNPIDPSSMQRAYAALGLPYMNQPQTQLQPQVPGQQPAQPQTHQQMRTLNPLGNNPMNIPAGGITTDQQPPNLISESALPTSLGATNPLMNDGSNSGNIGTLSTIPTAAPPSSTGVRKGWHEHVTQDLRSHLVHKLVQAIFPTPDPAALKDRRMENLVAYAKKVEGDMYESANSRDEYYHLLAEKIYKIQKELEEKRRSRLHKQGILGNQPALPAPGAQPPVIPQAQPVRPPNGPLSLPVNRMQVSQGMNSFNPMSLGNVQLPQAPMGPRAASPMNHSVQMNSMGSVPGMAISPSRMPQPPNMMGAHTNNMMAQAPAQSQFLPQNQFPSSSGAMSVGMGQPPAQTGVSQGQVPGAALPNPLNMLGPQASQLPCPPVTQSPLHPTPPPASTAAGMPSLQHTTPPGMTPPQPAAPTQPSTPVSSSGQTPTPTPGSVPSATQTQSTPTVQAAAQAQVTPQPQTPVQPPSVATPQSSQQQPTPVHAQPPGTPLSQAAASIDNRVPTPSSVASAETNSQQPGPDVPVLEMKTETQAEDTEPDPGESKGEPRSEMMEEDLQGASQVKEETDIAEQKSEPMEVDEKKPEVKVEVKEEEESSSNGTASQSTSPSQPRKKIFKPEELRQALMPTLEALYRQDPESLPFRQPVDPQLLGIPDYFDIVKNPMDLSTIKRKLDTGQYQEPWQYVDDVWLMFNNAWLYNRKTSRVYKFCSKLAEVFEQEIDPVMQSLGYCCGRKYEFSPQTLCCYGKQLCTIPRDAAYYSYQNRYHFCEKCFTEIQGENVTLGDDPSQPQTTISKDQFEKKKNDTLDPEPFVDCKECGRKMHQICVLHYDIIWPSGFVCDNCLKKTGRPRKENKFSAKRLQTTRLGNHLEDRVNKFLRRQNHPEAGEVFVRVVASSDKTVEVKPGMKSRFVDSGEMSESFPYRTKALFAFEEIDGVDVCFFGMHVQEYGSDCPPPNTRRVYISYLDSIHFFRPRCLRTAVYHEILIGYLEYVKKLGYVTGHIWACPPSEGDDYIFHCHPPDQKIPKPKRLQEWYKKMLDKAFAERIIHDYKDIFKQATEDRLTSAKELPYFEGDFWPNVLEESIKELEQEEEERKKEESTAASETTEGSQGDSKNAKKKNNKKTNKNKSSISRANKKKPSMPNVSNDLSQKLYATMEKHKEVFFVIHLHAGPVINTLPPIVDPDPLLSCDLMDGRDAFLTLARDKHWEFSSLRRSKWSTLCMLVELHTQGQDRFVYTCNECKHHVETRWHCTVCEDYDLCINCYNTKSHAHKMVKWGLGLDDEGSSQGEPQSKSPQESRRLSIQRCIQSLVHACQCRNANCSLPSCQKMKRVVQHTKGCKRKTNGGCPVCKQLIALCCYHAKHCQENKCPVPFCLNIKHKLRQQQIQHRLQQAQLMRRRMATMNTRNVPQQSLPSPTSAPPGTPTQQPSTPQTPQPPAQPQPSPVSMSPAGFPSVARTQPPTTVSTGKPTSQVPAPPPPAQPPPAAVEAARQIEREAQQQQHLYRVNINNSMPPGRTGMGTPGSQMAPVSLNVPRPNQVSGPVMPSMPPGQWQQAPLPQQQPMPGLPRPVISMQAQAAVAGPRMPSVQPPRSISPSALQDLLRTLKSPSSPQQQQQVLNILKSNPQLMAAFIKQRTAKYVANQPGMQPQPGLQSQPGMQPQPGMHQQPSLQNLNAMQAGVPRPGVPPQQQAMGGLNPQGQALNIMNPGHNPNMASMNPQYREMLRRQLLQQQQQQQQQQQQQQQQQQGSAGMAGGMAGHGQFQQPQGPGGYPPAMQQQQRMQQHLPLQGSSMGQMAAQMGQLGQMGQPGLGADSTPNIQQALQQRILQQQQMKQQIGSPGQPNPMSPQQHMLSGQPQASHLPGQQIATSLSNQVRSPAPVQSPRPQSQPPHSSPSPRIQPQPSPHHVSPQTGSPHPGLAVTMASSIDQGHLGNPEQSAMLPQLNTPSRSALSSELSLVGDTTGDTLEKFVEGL
Series [10] addresses T1, CREB-binding protein. The series is described as follows: Inhibition of CBP in human MV-4-11 cells assessed as decrease in MYC expression incubated for 4 hrs measured by luminescence method. It is filed as cell-based.

Cytochrome P450 1A2, sequence (P05177 whole entry): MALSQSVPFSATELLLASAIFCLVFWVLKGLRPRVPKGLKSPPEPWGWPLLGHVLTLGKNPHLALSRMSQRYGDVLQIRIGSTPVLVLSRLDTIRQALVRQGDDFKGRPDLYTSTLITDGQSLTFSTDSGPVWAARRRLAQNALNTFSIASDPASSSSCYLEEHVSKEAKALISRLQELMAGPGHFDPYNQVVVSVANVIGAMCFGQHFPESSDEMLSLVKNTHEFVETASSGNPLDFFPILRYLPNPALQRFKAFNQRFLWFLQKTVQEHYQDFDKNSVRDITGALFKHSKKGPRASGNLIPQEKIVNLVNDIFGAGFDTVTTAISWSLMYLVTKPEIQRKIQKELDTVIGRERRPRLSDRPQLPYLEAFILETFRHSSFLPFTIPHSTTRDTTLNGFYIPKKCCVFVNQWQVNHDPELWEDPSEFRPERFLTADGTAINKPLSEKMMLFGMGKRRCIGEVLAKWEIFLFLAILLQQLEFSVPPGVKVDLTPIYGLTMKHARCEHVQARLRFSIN
Cytochrome P450 2C9, sequence (P11712 whole entry): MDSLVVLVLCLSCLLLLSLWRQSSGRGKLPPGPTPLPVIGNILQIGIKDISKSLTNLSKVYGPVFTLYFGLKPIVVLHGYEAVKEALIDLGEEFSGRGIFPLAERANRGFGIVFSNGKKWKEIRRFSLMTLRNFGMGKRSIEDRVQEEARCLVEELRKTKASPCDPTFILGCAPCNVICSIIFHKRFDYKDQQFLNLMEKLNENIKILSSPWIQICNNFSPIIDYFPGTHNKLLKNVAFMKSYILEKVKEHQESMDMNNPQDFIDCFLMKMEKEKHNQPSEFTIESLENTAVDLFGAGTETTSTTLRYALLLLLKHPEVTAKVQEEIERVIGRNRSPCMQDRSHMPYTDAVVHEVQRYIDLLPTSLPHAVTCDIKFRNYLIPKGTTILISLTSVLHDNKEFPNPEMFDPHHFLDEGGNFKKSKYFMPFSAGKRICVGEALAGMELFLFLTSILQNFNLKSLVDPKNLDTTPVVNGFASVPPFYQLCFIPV

By IC50 is commonly meant the point on the concentration scale where inhibition reaches its midpoint. As to `CNC(=O)N1CCc2c(c(N3CCCc4cc(-c5cnn(C)c5)c(C(F)F)cc43)nn2C2CCOCC2)C1`, the IC50 on Cytochrome P450 2C9, against Cytochrome P450 1A2 and against Cytochrome P450 3A4 was above 10 µM each time. Moreover, the Imax in the series on Mus musculus [1] was 87%; in the series with Mus musculus [4] it was 88%. The Drug uptake entry (in series [2]; in the series with Plasma) was “Active” each time. Also, the inhibition in vivo at 10 mg/kg in [3] came to 71%. Also, the figures for the Activity entry (in [5]; in the series on Mus musculus [6]) were “Non-Toxic” and 150%, respectively. Further, the “%max” value in the series on Mus musculus [7] worked out at 3.7%.
Usually EC50 stands for the concentration giving half of the maximal effect. Consider `CC(=O)N1CCc2c(c(N3CCCc4cc(-c5cnn(C)c5)c(C(F)F)cc43)nn2C2CCOCC2)C1`, for which the figures for the IC50 (in series [8]; on CREB-binding protein [9]) were above 20 µM and 0.0011 µM, respectively. Moreover, the EC50 on CREB-binding protein [10] amounted to 0.014 µM.
